Results from ChEMBL document CHEMBL2424598, “Identification and optimization of pteridinone Toll-like receptor 7 (TLR7) agonists for the oral treatment of viral hepatitis” (J Med Chem, 2013).

Columns and labels:
Cynomolgus monkey [1] = assay: Agonist activity at […] in cynomolgus monkey assessed as increase of serum IFNalpha level at 0.1 mg/kg, iv after 1 to 24 hrs by ELISA; assay type: functional, Macaca fascicularis
Summary of the method: (§1)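 Healthy male cynomolgus monkeys, n = 3 per group, dosed either by 30 min iv infusion or orally. Serum was sampled predose and at 1, 2, 4, 8, 12 and 24 h postdose. IFN-α was measured by species-specific ELISA (limit of detection 130 pg/mL) and reported as mean peak serum level ± SD.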

[2] = Half life in mouse liver microsomes; assay type: ADME, Microsome
Cynomolgus monkey [3] = assay: Agonist activity at […] in cynomolgus monkey assessed as increase of serum IFNalpha level at 2 mg/kg, po after 1 to 24 hrs by ELISA; assay type: functional, Macaca fascicularis; summary of the method: as §1
[4] = target: T1, Toll-like receptor 7 (Homo sapiens) (UniProt Q9NYK1); assay: Agonist activity at TLR7-mediated IFNalpha production in human PBMC assessed as minimum concentration of compound necessary to generate >3 fold of cytokine levels relative to control
T1 sequence (whole entry): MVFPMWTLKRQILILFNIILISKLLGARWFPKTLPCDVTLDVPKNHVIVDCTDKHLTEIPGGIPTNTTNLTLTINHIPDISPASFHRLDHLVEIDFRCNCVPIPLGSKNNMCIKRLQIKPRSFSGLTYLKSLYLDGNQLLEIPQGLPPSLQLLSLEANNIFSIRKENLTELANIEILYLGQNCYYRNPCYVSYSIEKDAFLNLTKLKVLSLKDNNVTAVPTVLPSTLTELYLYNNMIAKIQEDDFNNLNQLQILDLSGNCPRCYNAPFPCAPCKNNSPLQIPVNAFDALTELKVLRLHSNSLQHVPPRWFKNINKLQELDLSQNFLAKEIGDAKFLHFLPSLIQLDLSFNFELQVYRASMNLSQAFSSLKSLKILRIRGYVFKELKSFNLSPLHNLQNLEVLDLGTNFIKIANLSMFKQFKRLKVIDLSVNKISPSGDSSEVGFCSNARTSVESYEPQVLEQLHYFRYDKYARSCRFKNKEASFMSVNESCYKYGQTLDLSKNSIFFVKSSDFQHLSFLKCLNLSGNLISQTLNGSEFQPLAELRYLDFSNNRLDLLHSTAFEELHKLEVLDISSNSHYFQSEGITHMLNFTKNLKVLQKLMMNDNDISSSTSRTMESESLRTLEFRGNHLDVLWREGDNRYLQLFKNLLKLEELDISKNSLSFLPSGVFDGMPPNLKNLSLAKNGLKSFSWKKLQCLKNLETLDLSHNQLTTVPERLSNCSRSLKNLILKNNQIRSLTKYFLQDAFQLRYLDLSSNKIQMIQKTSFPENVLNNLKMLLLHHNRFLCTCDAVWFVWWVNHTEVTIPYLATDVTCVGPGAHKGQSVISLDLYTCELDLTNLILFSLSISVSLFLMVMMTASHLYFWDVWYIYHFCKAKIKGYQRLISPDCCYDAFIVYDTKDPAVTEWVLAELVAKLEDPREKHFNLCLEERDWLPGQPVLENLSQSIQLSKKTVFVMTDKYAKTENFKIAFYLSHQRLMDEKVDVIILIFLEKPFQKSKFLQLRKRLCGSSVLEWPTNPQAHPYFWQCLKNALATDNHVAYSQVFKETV
Summary of the method: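 Cryopreserved PBMCs from leukapheresis of a single healthy human donor, chosen as a consistent, robust responder to TLR7 agonist stimulation. Cells were incubated with compound for 24 h over an eight-point concentration range. Secreted IFN-α was measured to build dose-response curves. MEC was taken as the lowest concentration giving cytokine levels ≥3-fold over untreated control cultures.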

[5] = Half life in human liver microsomes; assay type: ADME, Microsome
Cynomolgus monkey [6] = assay: Agonist activity at […] in cynomolgus monkey assessed as increase of serum IFNalpha level at 0.3 mg/kg, po after 1 to 24 hrs by ELISA; assay type: functional, Macaca fascicularis; summary of the method: as §1
[7] = Cmax in cynomolgus monkey at 0.1 mg/kg, po; assay type: ADME, organism-based, Macaca fascicularis; set-up: dose 0.1 mg/kg, route oral; settings: in vivo
Summary of the method: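 Male cynomolgus monkeys, n = 3 per group, received a 30 min iv infusion or an oral dose. Compound was measured in serum (limit of quantitation 0.04 ng/mL), and Cmax is reported as the group mean.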

[8] = target: T2, Toll-like receptor 8 (Homo sapiens) (UniProt Q9NR97); assay: Agonist activity at TLR8-mediated TNFalpha production in human PBMC assessed as minimum concentration of compound necessary to generate >3 fold of cytokine levels relative to control
T2 sequence (whole entry): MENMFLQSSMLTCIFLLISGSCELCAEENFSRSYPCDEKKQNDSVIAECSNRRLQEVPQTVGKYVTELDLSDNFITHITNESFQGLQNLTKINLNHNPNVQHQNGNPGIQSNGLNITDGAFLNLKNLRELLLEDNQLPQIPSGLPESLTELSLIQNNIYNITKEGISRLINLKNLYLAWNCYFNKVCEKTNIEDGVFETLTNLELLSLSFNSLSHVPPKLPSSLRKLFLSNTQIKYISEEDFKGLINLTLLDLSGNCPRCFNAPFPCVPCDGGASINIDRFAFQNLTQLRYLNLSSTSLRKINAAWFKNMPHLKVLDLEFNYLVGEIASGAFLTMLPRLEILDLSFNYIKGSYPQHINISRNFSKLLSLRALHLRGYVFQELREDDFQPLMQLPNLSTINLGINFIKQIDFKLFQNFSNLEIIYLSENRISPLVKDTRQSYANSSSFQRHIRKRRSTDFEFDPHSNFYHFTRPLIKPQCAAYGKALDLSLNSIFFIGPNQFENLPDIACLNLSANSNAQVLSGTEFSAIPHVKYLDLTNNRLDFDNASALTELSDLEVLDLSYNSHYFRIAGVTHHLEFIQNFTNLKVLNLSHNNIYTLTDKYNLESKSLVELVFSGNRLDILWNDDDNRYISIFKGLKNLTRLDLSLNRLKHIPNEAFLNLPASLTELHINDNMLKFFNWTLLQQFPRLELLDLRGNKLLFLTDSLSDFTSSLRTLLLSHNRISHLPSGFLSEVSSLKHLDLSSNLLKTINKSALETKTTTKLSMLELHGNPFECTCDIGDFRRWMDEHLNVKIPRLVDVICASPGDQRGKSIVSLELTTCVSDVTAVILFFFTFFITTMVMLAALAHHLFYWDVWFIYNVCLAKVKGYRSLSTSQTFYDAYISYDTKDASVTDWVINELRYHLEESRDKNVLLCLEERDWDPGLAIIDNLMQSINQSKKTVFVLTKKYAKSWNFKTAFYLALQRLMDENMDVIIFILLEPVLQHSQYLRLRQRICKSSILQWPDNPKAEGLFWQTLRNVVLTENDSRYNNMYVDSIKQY
Summary of the method: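 Cryopreserved human PBMCs from leukapheresis of one healthy donor, chosen as a consistent responder to TLR7 stimulation; 24 h incubation with compound over an eight-point concentration range. TNF-α read from dose-response curves. MEC is the lowest concentration giving cytokine levels at least 3-fold above untreated control cultures.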

Toll-like receptor 7 = target: T3, Toll-like receptor 7 (Homo sapiens, UniProt Q9NYK1); assay: Agonist activity at human TLR7 expressed in HEK293 cells by reporter based assay; assay type: cell-based
T3 sequence (Q9NYK1 whole entry): T1 sequence (whole entry)
Summary of the method: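 HEK293 reporter cell lines, each expressing a single human TLR, with compound titrated up to 100 μM. EC50 taken for TLR7 and TLR8 activation.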

half-life [2]: 4.9 min
MEC [4]: 3 nM
half-life [5]: 30.5 min
Cmax [7]: 1.6 ng/mL
MEC [8]: 3.65 µM
EC50 (Toll-like receptor 7): 290 nM
SMILES: CCCCOc1nc(N)c2c(n1)N(Cc1cccc(CN3CCCC3)c1)CC(=O)N2 [VESATOLIMOD]
Activity (Cynomolgus monkey [1]): 1840 pg/mL
Activity (Cynomolgus monkey [3]): 119000 pg/mL
Activity (Cynomolgus monkey [6]): 763 pg/mL
